pIC50: −log10 of the molar value. Where a name gives a salt, the structure may show the parent alone.
Columns and labels:
A549 = assay: Cytotoxicity against human A549 cells after 72 hrs by SRB assay; type: functional, cell-based; details: A549, 72 h
Outline: (§1)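 Adherent tumour cells were seeded in 96-well plates 24 h before dosing and exposed continuously to a series of compound concentrations for 72 h. Cells were then fixed and stained with sulforhodamine B to read out cytotoxicity.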

K562 = assay: Cytotoxicity against human K562 cells after 72 hrs by trypan blue exclusion method; details: K562, 72 h
HT-29 = assay: Cytotoxicity against human HT29 cells after 72 hrs by SRB assay; type: functional, cell-based; details: HT-29, 72 h; outline: as §1

SMILES | pIC50 (A549) | pIC50 (K562) | pIC50 (HT-29)
CC(=O)[C@]1(N)Cc2c(O)c3c(c(O)c2[C@@H](O[C@H]2C[C@H](O)[C@H](O)CO2)C1)C(=O)c1ccccc1C3=O [AMRUBICIN HYDROCHLORIDE] | 6.09 | 5.90 | 5.36
CC1=C[C@@H]2CC3=C([C@H](O)C[C@]4(C)[C@H]3C[C@]3(O)C=C5C=CC(=O)OC(C)(C)[C@@H]5CC[C@@H]43)[C@H](C)[C@@H]2OC1=O [KADLONGILACTONE A] | 5.91 | 5.46 | 5.84
CC1=C[C@@H]2CC3=C([C@@H](O)C[C@]4(C)[C@H]3C[C@]3(O)C=C5C=CC(=O)OC(C)(C)[C@@H]5CC[C@@H]43)[C@H](C)[C@@H]2OC1=O [KADLONGILACTONE D] | 6.31 | 5.72 | 5.79
CO[C@@H]1C[C@]2(C)[C@@H](C[C@]3(O)C=C4C=CC(=O)OC(C)(C)[C@@H]4CC[C@@H]23)C2=C1[C@H](C)[C@@H]1OC(=O)C(C)=C[C@@H]1C2 [KADLONGILACTONE C] | 5.84 | 5.44 | 5.68
CO[C@H]1C[C@]2(C)[C@@H](C[C@]3(O)C=C4C=CC(=O)OC(C)(C)[C@@H]4CC[C@@H]23)C2=C1[C@H](C)[C@@H]1OC(=O)C(C)=C[C@@H]1C2 [KADLONGILACTONE E] | 6.06 | 5.47 | 5.88

— ChEMBL document CHEMBL1141336, “Isolation and structure elucidation of kadlongilactones C-F from Kadsura longipedunculata by NMR spectroscopy and DFT computational methods” (J Nat Prod, 2007)
